Measurements reported in ChEMBL document CHEMBL1124730, “Acid-stable 2'-fluoro purine dideoxynucleosides as active agents against HIV” (1990).
Activity calls are given as the source filed them. No cut-off for these calls is given here.

Columns and labels:
[1] = system: Human immunodeficiency virus 1; assay: Ability to protect CD4+ ATH8 cells from cytopathogenic effect of HIV-1; Active; type: functional, organism-based; details: ATH-8
H9 [2] = assay: Percentage of gag protein expression using H9 cells at 200 uM on 7th day; type: functional, Homo sapiens
Summary of the method: (§1)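 H9 cells (105) were infected with HIV-1 (500 virus particles per cell) and cultured without or with drug at the stated concentration. On days 7, 10 and 12, the percentage of cells expressing HIV-1 p24 gag protein was scored by indirect immunofluorescence with murine monoclonal antibody M26.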

H9 [3] = assay: Percentage of gag protein expression using H9 cells at 5 uM on 10th day; type: functional, Homo sapiens; summary of the method: as §1
H9 [4] = assay: Percentage of gag protein expression using H9 cells at 5 uM on 12th day; type: functional, Homo sapiens; summary of the method: as §1
H9 [5] = assay: Percentage of gag protein expression using H9 cells at 5 uM on 7th day; type: functional, Homo sapiens; summary of the method: as §1
H9 [6] = assay: Percentage of gag protein expression using H9 cells at 50 uM on 10th day; type: functional, Homo sapiens; summary of the method: as §1
H9 [7] = assay: Percentage of gag protein expression using H9 cells at 50 uM on 12th day; type: functional, Homo sapiens; summary of the method: as §1
H9 [8] = assay: Percentage of gag protein expression using H9 cells at 20 uM on 7th day; type: functional, Homo sapiens; summary of the method: as §1
H9 [9] = assay: Percentage of gag protein expression using H9 cells at 200 uM on 10th day; type: functional, Homo sapiens; summary of the method: as §1
H9 [10] = assay: Percentage of gag protein expression using H9 cells at 200 uM on 12th day; type: functional, Homo sapiens; summary of the method: as §1
H9 [11] = assay: Percentage of gag protein expression using H9 cells at 50 uM on 7th day; type: functional, Homo sapiens; summary of the method: as §1
H9 [12] = assay: Percentage of gag protein expression using H9 cells at 0 uM on 7th day; type: functional, Homo sapiens; summary of the method: as §1
H9 [13] = assay: Percentage of gag protein expression using H9 cells at 100 uM on 10th day; type: functional, Homo sapiens; summary of the method: as §1
H9 [14] = assay: Percentage of gag protein expression using H9 cells at 100 uM on 12th day; type: functional, Homo sapiens; summary of the method: as §1
H9 [15] = assay: Percentage of gag protein expression using H9 cells at 100 uM on 7th day; type: functional, Homo sapiens; summary of the method: as §1
H9 [16] = assay: Percentage of gag protein expression using H9 cells at 20 uM on 10th day; type: functional, Homo sapiens; summary of the method: as §1
H9 [17] = assay: Percentage of gag protein expression using H9 cells at 20 uM on 12th day; type: functional, Homo sapiens; summary of the method: as §1
H9 (Homo sapiens) [18] = assay: Percentage of gag protein expression using H9 cells at 0 uM on 10th day
H9 (Homo sapiens) [19] = assay: Percentage of gag protein expression using H9 cells at 0 uM on 12th day
[20] = system: Human immunodeficiency virus 1; assay: Ability to protect CD4+ ATH8 cells from cytopathogenic effects of HIV-1; Inactive; type: functional, organism-based; details: ATH-8
[21] = system: Human immunodeficiency virus 1; assay: Ability to protect CD4+ ATH8 cells from cytopathogenic effects of HIV-1; No effect; type: functional, organism-based; details: ATH-8

O=c1[nH]cnc2c1ncn2[C@H]1CC[C@@H](CO)O1 [DIDANOSINE]
Activity [1]: Active | Expression (H9 [2]): 0% | Expression (H9 [3]): 53% | Expression (H9 [4]): 74% | Expression (H9 [5]): 73% | Expression (H9 [6]): 0% | Expression (H9 [7]): 3% | Expression (H9 [8]): 9% | Expression (H9 [9]): 0% | Expression (H9 [10]): 0% | Expression (H9 [11]): 0% | Expression (H9 [12]): 76% | Expression (H9 [13]): 0% | Expression (H9 [14]): 0% | Expression (H9 [15]): 0% | Expression (H9 [16]): 30% | Expression (H9 [17]): 48% | Expression (H9 (Homo sapiens) [18]): 73% | Expression (H9 (Homo sapiens) [19]): 83%

OCC1CC(F)C(n2cnc3c(O)ncnc32)O1 (stereo unspecified)
Activity [1]: Active | Expression (H9 [2]): 7% | Expression (H9 [3]): 82% | Expression (H9 [4]): 61% | Expression (H9 [5]): 54% | Expression (H9 [6]): 24% | Expression (H9 [7]): 57% | Expression (H9 [8]): 58% | Expression (H9 [9]): 10% | Expression (H9 [10]): 60% | Expression (H9 [11]): 23% | Expression (H9 [12]): 76% | Expression (H9 [13]): 12% | Expression (H9 [14]): 53% | Expression (H9 [15]): 34% | Expression (H9 [16]): 52% | Expression (H9 [17]): 61% | Expression (H9 (Homo sapiens) [18]): 71% | Expression (H9 (Homo sapiens) [19]): 74%

Nc1ncnc2c1ncn2[C@@H]1O[C@H](CO)C[C@H]1F
Activity [20]: inactive

Nc1ncnc2c1ncn2[C@H]1CC[C@@H](CO)O1
Activity [21]: inactive | Expression (H9 [2]): 0% | Expression (H9 [3]): 48% | Expression (H9 [4]): 86% | Expression (H9 [5]): 48% | Expression (H9 [6]): 0% | Expression (H9 [7]): 2% | Expression (H9 [8]): 1% | Expression (H9 [9]): 0% | Expression (H9 [10]): 0% | Expression (H9 [11]): 0% | Expression (H9 [12]): 79% | Expression (H9 [13]): 0% | Expression (H9 [14]): 0% | Expression (H9 [15]): 0% | Expression (H9 [16]): 0% | Expression (H9 [17]): 8% | Expression (H9 (Homo sapiens) [18]): 70% | Expression (H9 (Homo sapiens) [19]): 84%

Nc1ncnc2c1ncn2[C@@H]1O[C@H](CO)C[C@@H]1F [LODENOSINE]
Expression (H9 [2]): 0% | Expression (H9 [3]): 73% | Expression (H9 [4]): 66% | Expression (H9 [5]): 58% | Expression (H9 [6]): 20% | Expression (H9 [7]): 19% | Expression (H9 [8]): 61% | Expression (H9 [9]): 0% | Expression (H9 [10]): 0% | Expression (H9 [11]): 18% | Expression (H9 [12]): 79% | Expression (H9 [13]): 34% | Expression (H9 [14]): 50% | Expression (H9 [15]): 10% | Expression (H9 [16]): 37% | Expression (H9 [17]): 53% | Expression (H9 (Homo sapiens) [18]): 71% | Expression (H9 (Homo sapiens) [19]): 79%
